In data set [1] the target is T1, RNA-directed RNA polymerase (Hepacivirus hominis, UniProt O39930). In words: Inhibitory activity against HCV 1b BK NS5B deltaC55 RNA polymerase. Details: species or system Hepatitis C virus subtype 1b. A digest of the protocol:
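Purified HCV 1b-BK NS5B∆C55 (residues 1-536) expressed in E. coli BL21(DE3). Polymerase activity read on a homopolymeric template RNA at pH 7.4. IC50 is the average of at least three independent determinations; standard deviations within 30% of the average.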

A further data set concerns the target Hepatitis C virus. In words: Inhibition of subgenomic HCV RNA replication in Huh-7 cells (replicon assay). (In general: Replicon systems follow genome replication, usually without infectious particles.)
Data set [2] can be described thus: Dissociation constant, pKa of the compound. The class given is physicochemical.
Data set [3] is described as follows: Lipophilicity as measured by LogD at pH 7.4. The class given is physicochemical. The following applies: buffer.
Another data set is filed under the species Homo sapiens. In words: Percent of unbound ligand in human plasma. The class given is ADME, organism-based.
For data set [4], the target named is T1, RNA-directed RNA polymerase. In words: Inhibitory activity against HCV 1b BK NS5B deltaC55 RNA polymerase involving manganese chelation. The arrangement: species or system Hepatitis C virus subtype 1b. A digest of the protocol: (§1)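 HCV 1b-BK NS5B∆C55 (residues 1-536) from E. coli BL21(DE3), assayed on a homopolymeric template RNA with either Mg or Mn as the divalent metal ion. IC50 taken under each metal.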

Data set [5] has the same target. In words: Inhibitory activity against HCV 1b BK NS5B deltaC55 RNA polymerase involving magnesium chelation. The arrangement: species or system Hepatitis C virus subtype 1b. The method in brief: as §1
The target of data set [6] is RNA-directed RNA polymerase (Hepacivirus hominis, UniProt O39930, DELTAC55/R158K). The data set can be described thus: Inhibitory activity against HCV 1b BK NS5B deltaC55-R158K mutant RNA polymerase. Details: species or system Hepatitis C virus subtype 1b. A digest of the protocol:
(§2)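 HCV 1b-BK NS5B∆C55 (residues 1-536) carrying R158M or R158K, expressed in E. coli BL21(DE3) and purified. Polymerase run on a homopolymeric template RNA with UTP as substrate; IC50 and UTP Km measured in duplicate.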

For data set [7], the target named is RNA-directed RNA polymerase (Hepacivirus hominis, UniProt O39930, DELTAC55/R158M). The data set can be described thus: Inhibitory activity against HCV 1b BK NS5B deltaC55-R158M mutant RNA polymerase. Details: species or system Hepatitis C virus subtype 1b. The method in brief:
as §2

Data set [8] concerns the target T1, RNA-directed RNA polymerase. In words: Inhibitory activity against HCV 2a BK NS5B deltaC21 RNA polymerase. The arrangement: species or system Hepatitis C virus subtype 2a.
The target is the same in data set [9]. In words: Inhibitory activity against HCV 3a BK NS5B deltaC21 RNA polymerase.
Data set [10] shares this target. In words: Inhibitory activity against HCV 1b BK NS5B deltaC21 RNA polymerase. Details: species or system Hepatitis C virus subtype 1b. A digest of the protocol: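 HCV 1b-BK NS5B∆C21 (residues 1-570), expressed in E. coli BL21(DE3) and purified; polymerase activity measured on a homopolymeric template RNA; IC50 read-out.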
The target is the same in data set [11]. In words: Inhibitory activity against HCV 1b BK NS5B RNA polymerase. Details: species or system Hepatitis C virus subtype 1b. The method in brief: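 Purified HCV 1b-BK NS5B∆C55 (residues 1-536), expressed in E. coli BL21(DE3), assayed with a homopolymeric template RNA at pH 7.4 with Mg as metal ion; IC50 taken as the average of at least three independent determinations.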

Structures are written as SMILES. Bounds are passed on as bounds.

The values that follow come from ChEMBL document CHEMBL1138187, “2-(2-Thienyl)-5,6-dihydroxy-4-carboxypyrimidines as inhibitors of the hepatitis C virus NS5B polymerase: discovery, SAR, modeling, and mutagenesis” (J Med Chem, 2006).

T1 sequence (O39930 whole entry, the tested form may be a part): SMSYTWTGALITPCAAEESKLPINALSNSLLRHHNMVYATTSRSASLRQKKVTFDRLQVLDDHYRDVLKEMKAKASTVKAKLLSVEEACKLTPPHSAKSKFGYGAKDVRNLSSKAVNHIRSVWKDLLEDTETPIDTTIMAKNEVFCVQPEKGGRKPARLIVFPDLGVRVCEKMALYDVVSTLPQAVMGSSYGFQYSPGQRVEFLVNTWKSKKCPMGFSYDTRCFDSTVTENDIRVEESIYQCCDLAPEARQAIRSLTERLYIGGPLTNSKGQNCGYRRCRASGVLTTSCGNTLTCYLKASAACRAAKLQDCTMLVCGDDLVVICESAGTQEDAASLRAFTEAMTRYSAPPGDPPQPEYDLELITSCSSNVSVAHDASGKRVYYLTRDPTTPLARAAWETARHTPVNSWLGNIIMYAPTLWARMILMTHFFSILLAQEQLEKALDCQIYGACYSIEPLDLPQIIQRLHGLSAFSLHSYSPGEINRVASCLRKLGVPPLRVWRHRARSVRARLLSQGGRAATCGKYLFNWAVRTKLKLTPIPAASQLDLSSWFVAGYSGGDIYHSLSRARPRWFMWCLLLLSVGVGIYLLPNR

`O=C(Cc1csc2ccccc12)Nc1ccsc1-c1nc(C(=O)O)c(O)c(=O)[nH]1` displayed an IC50 in [1] of 230 nM. At Hepatitis C virus, this molecule showed an EC50 of over 50000 nM.

In [1], `O=C(Nc1ccsc1-c1nc(C(=O)O)c(O)c(=O)[nH]1)OCc1cccc2ccccc12` registered a half-maximal inhibitory concentration (IC50) of 140 nM. The EC50 at Hepatitis C virus came out at 13600 nM.

The molecule `O=C(O)c1nc(-c2cnccn2)nc(O)c1O` yielded an IC50 in data set [1] of 5300 nM.

With `O=C(O)c1nc(-c2cc3ccccc3s2)nc(O)c1O`, it took 11600 nM to reach half-maximal inhibition in [1] (IC50).

`O=C(Cc1c(-c2ccccc2)[nH]c2ccccc12)Nc1ccsc1-c1nc(C(=O)O)c(O)c(=O)[nH]1` displayed an IC50 in [1] of 280 nM. Further, the half-maximal effective concentration (EC50) at Hepatitis C virus was over 50000 nM.

In turn, `O=C(Nc1ccsc1-c1nc(C(=O)O)c(O)c(=O)[nH]1)c1ccccc1` showed an IC50 in [1] of 800 nM. Moreover, on Hepatitis C virus, the EC50 is over 50000 nM.

As for `O=C(O)c1nc(-c2cc([N+](=O)[O-])cs2)nc(O)c1O`, 9400 nM corresponded to half-maximal inhibition in data set [1] (IC50).

Take `O=C(Nc1csc(-c2nc(C(=O)O)c(O)c(=O)[nH]2)c1)c1cccs1`: in data set [1], the IC50 was 13800 nM.

Regarding `Cn1c(-c2sccc2[N+](=O)[O-])nc(C(=O)O)c(O)c1=O`, the IC50 in data set [1] is 8700 nM.

In the case of `O=C(NCc1csc2ccccc12)Nc1ccsc1-c1nc(O)c(O)c(C(=O)O)n1`, the IC50 in data set [1] came out at 220 nM. On Hepatitis C virus, this molecule registered an EC50 of 30000 nM.

`CCCCc1nc(C(=O)O)c(O)c(=O)[nH]1`: the IC50 in [1] is over 50000 nM.

The molecule `CS(=O)(=O)c1nc(C(=O)O)c(O)c(=O)[nH]1` had an IC50 in [1] of 2400 nM.

Molecule `O=C(O)c1nc(-c2ccccc2)nc(O)c1O` returned a pKa in data set [2] of 8.6.

In turn, `C=CCn1c(-c2sccc2[N+](=O)[O-])nc(C(=O)O)c(O)c1=O` gave an IC50 in data set [1] of 69300 nM.

In [1], `Cc1ccsc1-c1nc(O)c(O)c(C(=O)O)n1` came in with an IC50 of 5600 nM.

With `O=C(Nc1ccsc1-c1nc(C(=O)O)c(O)c(=O)[nH]1)OCCc1ccccc1`, in data set [3], the logD is -0.43. This molecule also gave an IC50 in data set [1] of 460 nM. In addition, on Hepatitis C virus, the EC50 was over 50000 nM.

As to `O=C(Cc1ccccc1)Nc1ccsc1-c1nc(O)c(O)c(C(=O)O)n1`, in data set [1], the IC50 stood at 380 nM.

Molecule `O=C(O)c1nc(-c2ccc([N+](=O)[O-])s2)[nH]c(=O)c1O` showed an IC50 in data set [1] of 16000 nM.

`O=C(Cc1ccccc1Cl)Nc1ccsc1-c1nc(O)c(O)c(C(=O)O)n1` gave a 50% inhibitory concentration (IC50) in data set [1] of 210 nM. At Hepatitis C virus, this molecule showed an EC50 of 53300 nM.

Molecule `Cc1cccc(Cl)c1CNC(=O)Nc1ccsc1-c1nc(O)c(O)c(C(=O)O)n1` came in with a logD in data set [3] of 0.6. In addition, in data set [1], the IC50 was 90 nM. Also, at Hepatitis C virus, the 50% effective concentration (EC50) worked out at 13600 nM. Moreover, the Fu in the data set listed under Homo sapiens turned out to be 0.2%.

In the case of `Cn1c(-c2cccs2)nc(C(=O)O)c(O)c1=O`, the IC50 in data set [4] amounted to 460 nM; in data set [1], 4200 nM. For the same molecule, the pKa in data set [2] turned out to be 9.1.

In [1], `O=C(O)c1nc(-c2sccc2NS(=O)(=O)c2ccc3ccccc3c2)[nH]c(=O)c1O` registered an IC50 of 1420 nM.

Consider `O=C(O)c1nc(-c2ccco2)nc(O)c1O`, for which the IC50 in data set [4] is 240 nM; in data set [1], 2900 nM; in [5], 2900 nM. The pKa in data set [2] is 7.4.

Regarding `O=C(O)c1nc(-c2cccs2)nc(O)c1O`, the IC50 came out at 92000 nM in [6], 9300 nM in data set [7] and 240 nM in [4]. This molecule also registered a logD in data set [3] of -1.95. Further, the pKa in data set [2] stood at 7.7.

Take `O=C(Nc1ccccc1)Nc1ccsc1-c1nc(O)c(O)c(C(=O)O)n1`: the IC50 in [1] was 580 nM. Besides, at Hepatitis C virus, the EC50 was over 50000 nM.

Turning to `O=C(O)c1nc(-c2nccs2)nc(O)c1O`, the IC50 in data set [6] was found to be 16000 nM; in data set [7], 2770 nM; in [4], 210 nM; in data set [1] it was 760 nM; in data set [5] it was 760 nM. In [3], the logD was -2.12. Also, the pKa in [2] amounted to 6.9.

For the molecule `O=C(O)c1nc(Cc2ccccc2)nc(O)c1O`, the IC50 in data set [1] is over 50000 nM.

Consider `O=C(O)c1nc(C2CCCCC2)nc(O)c1O`, for which the IC50 in [4] is over 25000 nM; in data set [1] it was over 50000 nM; in data set [5], over 50000 nM. In addition, in data set [2], the pKa was 8.7.

For `O=C(NCc1ccccc1)Nc1ccsc1-c1nc(O)c(O)c(C(=O)O)n1`, the IC50 in data set [1] was determined as 230 nM.

The molecule `O=C(NCc1ccccc1Cl)Nc1ccsc1-c1nc(O)c(O)c(C(=O)O)n1` came in with a logD in data set [3] of 0.37. For the same molecule, the IC50 in data set [8] was determined as 44 nM; in data set [9], 48 nM; in data set [10] it was 45 nM; in data set [4], 36 nM; in [1], 150 nM; in data set [11], 130 nM. In data set [5], this molecule registered an IC50 of 150 nM. For the same molecule, the pKa in [2] was determined as 6.6. Also, the EC50 at Hepatitis C virus came out at 9300 nM.

Molecule `O=C(Cc1c[nH]c2ccccc12)Nc1ccsc1-c1nc(O)c(O)c(C(=O)O)n1` displayed an IC50 in data set [1] of 200 nM. The same molecule had an EC50 on Hepatitis C virus of over 50000 nM.

Regarding `O=C(O)c1nc(-c2sccc2[N+](=O)[O-])nc(O)c1O`, the IC50 in data set [4] was determined as 65 nM; in data set [1] it was 680 nM; in data set [5], 680 nM. For the same molecule, the pKa in data set [2] is 6.9.

For `Cc1ccc(-c2nc(O)c(O)c(C(=O)O)n2)s1`, inhibition in data set [1] was half-maximal at 48600 nM (IC50).

`O=C(Nc1ccsc1-c1nc(O)c(O)c(C(=O)O)n1)OCc1c(Cl)cccc1Cl` came in with an IC50 in data set [1] of 190 nM. Also, the EC50 at Hepatitis C virus stood at 18600 nM.

Consider `O=C(CCc1ccccc1)Nc1ccsc1-c1nc(O)c(O)c(C(=O)O)n1`, for which the IC50 in data set [1] amounted to 580 nM. The EC50 at Hepatitis C virus was over 50000 nM.

In data set [1], `O=C(Nc1ccsc1-c1nc(O)c(O)c(C(=O)O)n1)OCc1ccccc1` showed an IC50 of 290 nM.

Consider `Nc1ccsc1-c1nc(C(=O)O)c(O)c(=O)[nH]1`, for which the midpoint of inhibition in data set [1], the IC50, lay at 1900 nM.

As for `O=C(O)c1nc(-c2sccc2[N+](=O)[O-])n(Cc2ccccc2)c(=O)c1O`, the IC50 in [1] was 79300 nM.

In data set [1], `O=C(NCCc1ccccc1)Nc1ccsc1-c1nc(O)c(O)c(C(=O)O)n1` had an IC50 of 620 nM. The same molecule came in with an EC50 on Hepatitis C virus of over 50000 nM.

On to `O=C(Nc1ccsc1-c1nc(O)c(O)c(C(=O)O)n1)OCc1ccccc1Cl`, for which the IC50 in [6] came out at 900 nM; in data set [7], 340 nM; in [1], 140 nM. The EC50 on Hepatitis C virus is 31500 nM.

As usually defined, the IC50 is the concentration that inhibits the measured activity by half. The low end stands for greater potency, the high end for weaker potency. In general, EC50 refers to the concentration that produces a half-maximal response. The low end stands for greater potency, the high end for weaker potency. As usually defined, the pKa is the pH at which an ionisable group is half protonated. Higher therefore signals a weaker acid or stronger base. By logD is commonly meant lipophilicity at a set pH, counting ionised and neutral species. Higher therefore signals a more lipophilic compound.
